pIC50: −log10 of the molar value. Active and inactive are the calls of the source.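 The calls were made as follows: active = inhibitor of the AddAB recombination enzyme whose half-maximal inhibitory concentration is at or below 10 µM; inactive = half-maximal inhibitory concentration above 10 µM.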
Tested on: E. coli V3065 expressing H. pylori AddAB, T4 phage, OD growth
Assay: growth inhibition of T4-infected E. coli expressing H. pylori AddAB, late-stage follow-up, AddAB inhibitor project, absorbance, E. coli V3065, powder samples, round 2 (AID 651942)
How it was run: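 Replication – each compound tested in triplicate · Material – E. coli V3065 carrying H. pylori addAB+ · Medium – Cation Mueller Hinton broth · Probe or stimulus – mutant T4 phage, MOI 0.02 · Timing – 60 min preincubation, 18 h post-infection, 37 °C · Detection – optical density at 600 nm as bacterial growth measure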

Row | SMILES | IC50 | pIC50
1 | CCn1cc(C(=O)O)c(=O)c2cnc(N3CCN(C(=S)Nc4ccccc4OC)CC3)nc21 | 30.6 µM (inactive) | –
2 | CCn1cc(C(=O)O)c(=O)c2cnc(N3CCN(C(=S)NC(=O)c4cccc(C)c4)CC3)nc21 | 19 µM (inactive) | –
3 | CCn1cc(C(=O)O)c(=O)c2cnc(N3CCN(C(=S)Nc4ccccc4F)CC3)nc21 | – | 5.12
4 | CCn1cc(C(=O)O)c(=O)c2cnc(N3CCN(C(=S)Nc4cccc(C(F)(F)F)c4)CC3)nc21 | – | 5.99
5 | CCn1cc(C(=O)O)c(=O)c2cnc(N3CCN(C(=S)NCc4ccccc4)CC3)nc21 | 29.4 µM (inactive) | –
6 | CCn1cc(C(=O)O)c(=O)c2cnc(N3CCN(C(=S)Nc4ccc(Cl)cc4)CC3)nc21 | – | 5.19

Reference: PubChem BioAssay AID651942 (The Scripps Research Institute Molecular Screening Center, 2012)
